Results reported in ChEMBL document CHEMBL4330087, “Synthesis, antimicrobial activity, attenuation of aminoglycoside resistance in MRSA, and ribosomal A-site binding of pyrene-neomycin conjugates” (Eur J Med Chem, 2019).
pIC50: −log10 of the molar value. Converted amounts (≈) assume the structure as drawn. The source made the active and inactive calls. No cut-off for these calls is given here.

Assays:
[1] = test system: Staphylococcus aureus; assay: Antibacterial activity against methicillin-resistant Staphylococcus aureus A960649 after 15 to 20 hrs by CLSI protocol based microdilution assay; assay type: functional
Procedure, shortened: (§1)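 CLSI broth microdilution on exponential-phase bacteria at ~3×10^5 cells/mL in cation-adjusted Mueller-Hinton broth. Serial 2-fold dilutions gave final concentrations of 50 to 0.78 μM; compound stocks were 10× in 10% DMSO. Incubated at 37 °C for 15-20 h, growth read at A595. Percent inhibition averaged over triplicates; MIC in μM.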

[2] = test system: Staphylococcus aureus; assay: Antibacterial activity against NEO-sensitive Staphylococcus aureus C2 after 15 to 20 hrs by CLSI protocol based microdilution assay; assay type: functional
Procedure, shortened: (§2)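 CLSI broth microdilution MIC in triplicate on exponential-phase cells, ~3×10^5 cells per mL in cation-adjusted Mueller-Hinton broth. Compound was added from 10× stocks in 10% DMSO as serial 2-fold dilutions, final 50 to 0.78 μM. Plates were incubated at 37 °C, humidified, 15-20 h. Growth was read as absorbance at 595 nm, and percent inhibition was averaged over triplicates.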

[3] = test system: Streptococcus pyogenes; assay: Antibacterial activity against NEO-resistant Streptococcus pyogenes C203 after 15 to 20 hrs by CLSI protocol based microdilution assay; assay type: functional; procedure, shortened: as §1
[4] = test system: Staphylococcus aureus; assay: Antibacterial activity against NEO-sensitive Staphylococcus aureus C1 after 15 to 20 hrs by CLSI protocol based microdilution assay; assay type: functional; procedure, shortened: as §2
[5] = test system: Staphylococcus aureus; assay: Antibacterial activity against NEO-sensitive Staphylococcus aureus 25923 after 15 to 20 hrs by CLSI protocol based microdilution assay; assay type: functional; procedure, shortened: as §1
[6] = test system: Ribosomal RNA A-site; assay: Binding affinity to rRNA-A site in human MDA-MB-231 cells assessed as inhibition of protein translation; assay type: cell-based
[7] = target: Ribosomal RNA A-site; assay: Displacement of F-NEO from human cytosolic rRNA-A site after 10 to 20 mins by fluorescence assay; assay type: nucleic-acid assay
Procedure, shortened: (§3)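 A 100 nM F-NEO:A-site RNA complex in 10 mM HEPES, 50 mM NaCl, 0.04 mM EDTA, pH 7.0 was titrated with 2-fold dilutions of ligand from 20 to 0.009 μM, or from 60 or 40 μM for weaker ligands. Incubated 10-20 min at room temperature, fluorescence read at ex 485/em 525 nm. IC50 from dose-response curve fit.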

[8] = test system: Mycolicibacterium smegmatis; assay: Antibacterial activity against NEO-sensitive Mycobacterium smegmatis after 15 to 20 hrs by CLSI protocol based microdilution assay; assay type: functional; procedure, shortened: as §1
[9] = test system: Escherichia coli; assay: Antibacterial activity against NEO-sensitive Escherichia coli harboring TolC mutant after 15 to 20 hrs by CLSI protocol based microdilution assay; assay type: functional; procedure, shortened: as §1
[10] = test system: Staphylococcus epidermidis; assay: Antibacterial activity against NEO-sensitive Staphylococcus epidermidis 12384 after 15 to 20 hrs by CLSI protocol based microdilution assay; assay type: functional; procedure, shortened: as §1
[11] = test system: Staphylococcus aureus; assay: Antibacterial activity against methicillin-resistant Staphylococcus aureus M0602 after 15 to 20 hrs by CLSI protocol based microdilution assay; assay type: functional; procedure, shortened: as §1
[12] = test system: Escherichia coli; assay: Antibacterial activity against NEO-sensitive Escherichia coli ATCC 25922 after 15 to 20 hrs by CLSI protocol based microdilution assay; assay type: functional; procedure, shortened: as §1
[13] = Toxicity in Caenorhabditis elegans infected with methicillin-resistant Staphylococcus aureus assessed as effect on nematode larvae viability by measuring decrease in formazan production at 6.25 to 50 uM after 24 hrs by MTT assay relative to control
[14] = test system: Staphylococcus aureus; assay: Antibacterial activity against methicillin-resistant Staphylococcus aureus 33591 after 15 to 20 hrs by CLSI protocol based microdilution assay; assay type: functional; procedure, shortened: as §1
[15] = Toxicity in Caenorhabditis elegans infected with methicillin-resistant Staphylococcus aureus assessed as effect on nematode larvae viability by measuring decrease in formazan production at 3.13 to 1.56 uM after 24 hrs by MTT assay
[16] = test system: Staphylococcus aureus; assay: Antibacterial activity against NEO-sensitive Staphylococcus aureus harboring NorA mutant after 15 to 20 hrs by CLSI protocol based microdilution assay; assay type: functional; procedure, shortened: as §1
[17] = test system: Staphylococcus aureus; assay: Antibacterial activity against NEO-sensitive Staphylococcus aureus 6538 after 15 to 20 hrs by CLSI protocol based microdilution assay; assay type: functional; procedure, shortened: as §2
[18] = test system: Staphylococcus aureus; assay: Antibacterial activity against methicillin-resistant Staphylococcus aureus SU-5 after 15 to 20 hrs by CLSI protocol based microdilution assay; assay type: functional; procedure, shortened: as §1
[19] = test system: Bacillus anthracis; assay: Antibacterial activity against NEO-sensitive Bacillus anthracis BA852 after 15 to 20 hrs by CLSI protocol based microdilution assay; assay type: functional; procedure, shortened: as §1
[20] = test system: Ribosomal RNA A-site; assay: Displacement of F-NEO from Escherichia coli rRNA-A site after 10 to 20 mins by fluorescence assay; assay type: nucleic-acid assay; procedure, shortened: as §3
[21] = test system: Escherichia coli; assay: Antibacterial activity against multidrug-resistant Escherichia coli H4H after 15 to 20 hrs by CLSI protocol based microdilution assay; assay type: functional; procedure, shortened: as §1
[22] = test system: Staphylococcus aureus; assay: Antibacterial activity against NEO-sensitive Staphylococcus aureus NRS77 after 15 to 20 hrs by CLSI protocol based microdilution assay; assay type: functional; procedure, shortened: as §2

SMILES: NC[C@@H]1O[C@H](O[C@H]2[C@@H](O)[C@H](O[C@@H]3[C@@H](O)[C@H](N)C[C@H](N)[C@H]3O[C@H]3O[C@H](CN)[C@@H](O)[C@H](O)[C@H]3N)O[C@@H]2CO)[C@H](N)[C@@H](O)[C@@H]1O [FRAMYCETIN]
- MIC [1]: 100 µM (≈ 61.5 µg/mL)
- MIC [2]: 6.3 µM (≈ 3.87 µg/mL)
- MIC [3]: inactive
- MIC [4]: 3.2 µM (≈ 1.97 µg/mL)
- MIC [5]: 1.56 µM (≈ 0.959 µg/mL)
- pIC50 [6]: 6.86
- pIC50 [7]: 7.12
- MIC [8]: 0.78 µM (≈ 0.479 µg/mL)
- MIC [9]: 1.56 µM (≈ 0.959 µg/mL)
- MIC [10]: 1.56 µM (≈ 0.959 µg/mL)
- MIC [11]: > 400 µM
- MIC [12]: 3.13 µM (≈ 1.92 µg/mL)
- Activity [13]: 50 to 75%
- MIC [14]: 400 µM (≈ 246 µg/mL)
- Activity [15]: Non-Toxic
- MIC [16]: 1.56 µM (≈ 0.959 µg/mL)
- MIC [17]: 3.2 µM (≈ 1.97 µg/mL)
- MIC [18]: 200 to 400 µM (≈ 123 to 246 µg/mL)
- MIC [19]: 1.56 µM (≈ 0.959 µg/mL)
- pIC50 [20]: 7.06
- MIC [21]: 400 µM (≈ 246 µg/mL)
- MIC [22]: 1.6 µM (≈ 0.983 µg/mL)
